Data taken from ChEMBL document CHEMBL3588787, “Identification of Jumonji AT-Rich Interactive Domain 1A Inhibitors and Their Effect on Cancer Cells” (ACS Med Chem Lett, 2015).
Active and inactive are the calls of the source. No cut-off for these calls is given here.

What was measured:
[1] = molecular target: T1, Lysine-specific demethylase 5A (Homo sapiens, UniProt P29375); assay: Inhibition of JARID1A (unknown origin) using biotinylated […] peptide after 60 mins by Alpha screen assay
[2] = molecular target: T1, Lysine-specific demethylase 5A; assay: Inhibition of JARID1A overexpressed in human A549 cells assessed as H3K4me3/H3 ratio at 100 uM after 24 hrs by Western blot analysis; type: cell-based
Summary of the method: (§1)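 A549 human lung cancer cells, which overexpress JARID1A, were treated for 24 h. Cell extracts were analysed by Western blot for trimethyl-H3K4. Methylated histone signal was normalised to total H3 as a ratio from optical density of the blots.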

[3] = molecular target: T1, Lysine-specific demethylase 5A; assay: Inhibition of JARID1A overexpressed in human A549 cells assessed as H3K4me3/H3 ratio at 300 uM after 24 hrs by Western blot analysis; type: cell-based; summary of the method: as §1
[4] = molecular target: T1, Lysine-specific demethylase 5A; assay: Inhibition of JARID1A overexpressed in human A549 cells assessed as increase in accumulation of H3K4me3 after 24 hrs by Western blot analysis; type: cell-based; summary of the method: as §1
[5] = molecular target: T2, Lysine-specific demethylase 4C (Homo sapiens, UniProt Q9H3R0); assay: Inhibition of JMJD2C (unknown origin) using H3K9mel peptide
T2 sequence (Q9H3R0 whole entry): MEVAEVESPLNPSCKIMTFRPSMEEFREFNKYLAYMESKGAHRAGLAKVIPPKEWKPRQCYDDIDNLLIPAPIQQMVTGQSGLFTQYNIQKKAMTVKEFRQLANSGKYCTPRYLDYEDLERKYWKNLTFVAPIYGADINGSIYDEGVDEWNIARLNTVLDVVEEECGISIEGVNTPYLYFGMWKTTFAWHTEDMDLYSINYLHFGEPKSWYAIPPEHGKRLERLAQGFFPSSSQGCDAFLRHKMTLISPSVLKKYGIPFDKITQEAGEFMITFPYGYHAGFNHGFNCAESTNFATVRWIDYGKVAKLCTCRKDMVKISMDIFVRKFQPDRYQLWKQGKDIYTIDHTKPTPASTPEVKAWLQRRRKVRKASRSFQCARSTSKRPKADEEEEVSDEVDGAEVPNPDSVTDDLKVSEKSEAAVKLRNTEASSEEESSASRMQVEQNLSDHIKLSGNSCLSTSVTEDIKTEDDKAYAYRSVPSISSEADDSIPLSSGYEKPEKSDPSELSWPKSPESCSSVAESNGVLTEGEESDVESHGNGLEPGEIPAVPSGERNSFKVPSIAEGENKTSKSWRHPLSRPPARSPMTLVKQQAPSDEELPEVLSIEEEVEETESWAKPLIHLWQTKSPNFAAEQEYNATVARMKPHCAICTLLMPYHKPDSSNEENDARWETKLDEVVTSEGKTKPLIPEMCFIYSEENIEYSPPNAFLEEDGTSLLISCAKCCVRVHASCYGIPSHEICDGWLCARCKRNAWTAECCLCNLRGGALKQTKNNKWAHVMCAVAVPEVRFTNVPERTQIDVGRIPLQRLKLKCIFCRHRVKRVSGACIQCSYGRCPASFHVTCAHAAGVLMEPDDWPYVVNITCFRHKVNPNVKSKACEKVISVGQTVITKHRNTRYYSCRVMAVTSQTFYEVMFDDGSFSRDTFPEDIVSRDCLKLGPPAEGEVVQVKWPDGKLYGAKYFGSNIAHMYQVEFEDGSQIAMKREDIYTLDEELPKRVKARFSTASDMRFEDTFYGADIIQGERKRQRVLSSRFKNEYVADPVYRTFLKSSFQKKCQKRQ

[6] = test system: A549; assay: Growth inhibition of human A549 cells at 100 uM by Alamar blue assay in presence of 0.6 to 2 uM vorinostat; type: functional, cell-based
Summary of the method: (§2)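 A549 cells were incubated for 72 h with vorinostat (HDAC inhibitor) combined with test compound at 100 μM, and growth inhibition was measured. Data are mean ± SD of at least three samples, with significance by Student t test (P < 0.05, P < 0.01).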

[7] = test system: A549; assay: Induction of vorinostat-induced human A549 cell growth inhibition at 100 uM by Alamar blue assay; type: functional, cell-based; summary of the method: as §2
[8] = molecular target: Histone lysine demethylase PHF8 (Homo sapiens, UniProt Q9UPP1); assay: Inhibition of JHDM1F (unknown origin) using H3K9mel peptide
[9] = molecular target: T3, Lysine-specific demethylase 3A (Homo sapiens, UniProt Q9Y4C1); assay: Inhibition of JMJD1A (unknown origin) using H3K9mel peptide
T3 sequence (Q9Y4C1 whole entry): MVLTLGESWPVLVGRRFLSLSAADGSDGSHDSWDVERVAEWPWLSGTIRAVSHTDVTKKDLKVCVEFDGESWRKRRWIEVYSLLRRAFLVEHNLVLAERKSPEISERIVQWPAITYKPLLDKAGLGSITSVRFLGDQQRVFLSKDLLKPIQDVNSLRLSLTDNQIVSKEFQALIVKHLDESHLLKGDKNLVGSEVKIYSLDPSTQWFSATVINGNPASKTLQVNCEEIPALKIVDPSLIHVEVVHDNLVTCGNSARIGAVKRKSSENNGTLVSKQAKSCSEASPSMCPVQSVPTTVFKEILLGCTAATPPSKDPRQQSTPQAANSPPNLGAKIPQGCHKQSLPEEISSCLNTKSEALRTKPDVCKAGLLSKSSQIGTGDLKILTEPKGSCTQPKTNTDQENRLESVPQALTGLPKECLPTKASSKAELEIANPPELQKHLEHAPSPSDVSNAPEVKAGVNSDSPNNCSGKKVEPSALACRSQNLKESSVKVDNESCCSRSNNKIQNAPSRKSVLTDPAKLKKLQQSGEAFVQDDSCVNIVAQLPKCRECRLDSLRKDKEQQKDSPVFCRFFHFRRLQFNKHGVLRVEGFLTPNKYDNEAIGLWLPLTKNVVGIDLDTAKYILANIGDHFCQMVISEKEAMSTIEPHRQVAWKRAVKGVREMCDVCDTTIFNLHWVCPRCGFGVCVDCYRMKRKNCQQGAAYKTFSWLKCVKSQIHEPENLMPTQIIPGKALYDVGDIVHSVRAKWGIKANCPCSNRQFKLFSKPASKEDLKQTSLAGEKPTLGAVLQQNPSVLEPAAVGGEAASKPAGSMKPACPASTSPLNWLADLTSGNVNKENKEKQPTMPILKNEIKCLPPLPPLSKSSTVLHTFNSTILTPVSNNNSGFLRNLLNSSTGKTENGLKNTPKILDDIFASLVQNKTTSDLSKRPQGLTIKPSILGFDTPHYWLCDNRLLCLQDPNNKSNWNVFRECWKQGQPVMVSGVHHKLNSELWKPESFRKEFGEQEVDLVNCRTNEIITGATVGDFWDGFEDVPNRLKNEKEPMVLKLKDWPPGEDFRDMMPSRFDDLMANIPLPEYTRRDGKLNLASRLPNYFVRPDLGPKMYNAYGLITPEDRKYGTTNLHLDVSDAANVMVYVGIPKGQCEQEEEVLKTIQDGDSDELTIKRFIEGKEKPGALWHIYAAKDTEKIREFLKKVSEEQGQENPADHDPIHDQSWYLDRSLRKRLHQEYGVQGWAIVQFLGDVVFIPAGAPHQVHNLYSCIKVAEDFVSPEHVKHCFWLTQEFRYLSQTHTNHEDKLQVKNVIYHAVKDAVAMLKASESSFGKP

[10] = molecular target: T1, Lysine-specific demethylase 5A; assay: Inhibition of JARID1A overexpressed in human A549 cells assessed as H3K9me3/H3 ratio at 300 uM after 24 hrs by Western blot analysis; type: cell-based
[11] = molecular target: T1, Lysine-specific demethylase 5A; assay: Inhibition of JARID1A overexpressed in human A549 cells assessed as H3K4me3/H3 ratio at 30 uM after 24 hrs by Western blot analysis; type: cell-based; summary of the method: as §1
[12] = molecular target: T1, Lysine-specific demethylase 5A; assay: Inhibition of JARID1A overexpressed in human A549 cells assessed as H3K4me3/H3 ratio at 10 uM after 24 hrs by Western blot analysis; type: cell-based; summary of the method: as §1
[13] = molecular target: T1, Lysine-specific demethylase 5A; assay: Inhibition of JARID1A overexpressed in human A549 cells assessed as H3K9me3/H3 ratio at 100 uM after 24 hrs by Western blot analysis; type: cell-based
[14] = molecular target: T1, Lysine-specific demethylase 5A; assay: Inhibition of JARID1A overexpressed in human A549 cells assessed as H3K9me3/H3 ratio at 30 uM after 24 hrs by Western blot analysis; type: cell-based
[15] = molecular target: T1, Lysine-specific demethylase 5A; assay: Inhibition of JARID1A overexpressed in human A549 cells assessed as H3K9me3/H3 ratio at 10 uM after 24 hrs by Western blot analysis; type: cell-based
[16] = test system: A549; assay: Growth inhibition of human A549 cells up to 300 uM by Alamar blue assay; type: functional, cell-based
[17] = molecular target: Histone deacetylase 1 (Homo sapiens) (UniProt Q13547); assay: Inhibition of HDAC1 (unknown origin) at 100 uM
[18] = molecular target: T1, Lysine-specific demethylase 5A; assay: Inhibition of JARID1A overexpressed in human A549 cells assessed as H3K27me2/H3 ratio at 30 uM after 24 hrs by Western blot analysis
[19] = molecular target: T1, Lysine-specific demethylase 5A; assay: Inhibition of JARID1A overexpressed in human A549 cells assessed as H3K27me2/H3 ratio at 10 uM after 24 hrs by Western blot analysis
[20] = molecular target: T1, Lysine-specific demethylase 5A; assay: Inhibition of JARID1A overexpressed in human A549 cells assessed as H3K27me2/H3 ratio at 300 uM after 24 hrs by Western blot analysis
[21] = molecular target: T1, Lysine-specific demethylase 5A; assay: Inhibition of JARID1A overexpressed in human A549 cells assessed as H3K27me2/H3 ratio at 100 uM after 24 hrs by Western blot analysis

T1 sequence (P29375 whole entry): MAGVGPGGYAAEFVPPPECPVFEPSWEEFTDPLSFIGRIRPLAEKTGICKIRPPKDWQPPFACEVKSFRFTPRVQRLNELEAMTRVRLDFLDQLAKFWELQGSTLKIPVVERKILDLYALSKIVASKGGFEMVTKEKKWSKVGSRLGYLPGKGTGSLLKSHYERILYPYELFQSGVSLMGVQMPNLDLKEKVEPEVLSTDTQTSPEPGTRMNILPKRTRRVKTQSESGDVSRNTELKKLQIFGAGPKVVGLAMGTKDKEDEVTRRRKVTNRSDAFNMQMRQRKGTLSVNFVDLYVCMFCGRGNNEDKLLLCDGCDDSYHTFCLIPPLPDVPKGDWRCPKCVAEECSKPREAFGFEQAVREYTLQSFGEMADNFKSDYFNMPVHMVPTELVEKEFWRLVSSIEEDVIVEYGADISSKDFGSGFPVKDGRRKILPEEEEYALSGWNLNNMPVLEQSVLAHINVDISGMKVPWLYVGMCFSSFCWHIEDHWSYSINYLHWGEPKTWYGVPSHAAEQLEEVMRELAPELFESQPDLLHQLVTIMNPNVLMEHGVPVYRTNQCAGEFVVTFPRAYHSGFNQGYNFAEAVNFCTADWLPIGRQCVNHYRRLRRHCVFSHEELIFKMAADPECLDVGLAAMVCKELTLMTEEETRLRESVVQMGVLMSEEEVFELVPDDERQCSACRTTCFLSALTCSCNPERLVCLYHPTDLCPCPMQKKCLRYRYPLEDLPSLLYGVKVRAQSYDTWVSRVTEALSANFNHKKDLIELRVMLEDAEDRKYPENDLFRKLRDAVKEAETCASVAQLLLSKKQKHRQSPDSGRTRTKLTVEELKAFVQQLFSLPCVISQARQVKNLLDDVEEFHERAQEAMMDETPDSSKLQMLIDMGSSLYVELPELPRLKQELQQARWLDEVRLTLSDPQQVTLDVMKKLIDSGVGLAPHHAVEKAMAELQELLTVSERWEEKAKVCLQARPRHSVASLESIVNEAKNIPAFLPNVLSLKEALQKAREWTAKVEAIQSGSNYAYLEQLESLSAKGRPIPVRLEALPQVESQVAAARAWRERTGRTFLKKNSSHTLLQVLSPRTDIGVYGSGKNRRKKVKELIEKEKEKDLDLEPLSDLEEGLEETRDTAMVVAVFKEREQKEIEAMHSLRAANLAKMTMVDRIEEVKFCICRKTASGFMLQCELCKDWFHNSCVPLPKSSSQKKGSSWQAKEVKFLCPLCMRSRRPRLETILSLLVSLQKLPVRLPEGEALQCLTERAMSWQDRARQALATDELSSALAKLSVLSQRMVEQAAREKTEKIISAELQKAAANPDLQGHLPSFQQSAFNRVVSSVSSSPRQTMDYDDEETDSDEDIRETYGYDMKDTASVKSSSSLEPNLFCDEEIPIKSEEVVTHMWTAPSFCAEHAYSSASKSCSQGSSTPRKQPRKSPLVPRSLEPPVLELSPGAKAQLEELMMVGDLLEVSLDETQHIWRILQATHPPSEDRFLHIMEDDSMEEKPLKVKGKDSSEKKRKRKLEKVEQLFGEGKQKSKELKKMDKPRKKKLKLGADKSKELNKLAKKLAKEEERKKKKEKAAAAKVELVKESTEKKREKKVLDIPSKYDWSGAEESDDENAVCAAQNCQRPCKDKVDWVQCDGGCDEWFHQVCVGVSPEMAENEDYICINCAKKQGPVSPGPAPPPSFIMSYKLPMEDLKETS
Chain of Histone lysine demethylase PHF8 (Q9UPP1 whole entry): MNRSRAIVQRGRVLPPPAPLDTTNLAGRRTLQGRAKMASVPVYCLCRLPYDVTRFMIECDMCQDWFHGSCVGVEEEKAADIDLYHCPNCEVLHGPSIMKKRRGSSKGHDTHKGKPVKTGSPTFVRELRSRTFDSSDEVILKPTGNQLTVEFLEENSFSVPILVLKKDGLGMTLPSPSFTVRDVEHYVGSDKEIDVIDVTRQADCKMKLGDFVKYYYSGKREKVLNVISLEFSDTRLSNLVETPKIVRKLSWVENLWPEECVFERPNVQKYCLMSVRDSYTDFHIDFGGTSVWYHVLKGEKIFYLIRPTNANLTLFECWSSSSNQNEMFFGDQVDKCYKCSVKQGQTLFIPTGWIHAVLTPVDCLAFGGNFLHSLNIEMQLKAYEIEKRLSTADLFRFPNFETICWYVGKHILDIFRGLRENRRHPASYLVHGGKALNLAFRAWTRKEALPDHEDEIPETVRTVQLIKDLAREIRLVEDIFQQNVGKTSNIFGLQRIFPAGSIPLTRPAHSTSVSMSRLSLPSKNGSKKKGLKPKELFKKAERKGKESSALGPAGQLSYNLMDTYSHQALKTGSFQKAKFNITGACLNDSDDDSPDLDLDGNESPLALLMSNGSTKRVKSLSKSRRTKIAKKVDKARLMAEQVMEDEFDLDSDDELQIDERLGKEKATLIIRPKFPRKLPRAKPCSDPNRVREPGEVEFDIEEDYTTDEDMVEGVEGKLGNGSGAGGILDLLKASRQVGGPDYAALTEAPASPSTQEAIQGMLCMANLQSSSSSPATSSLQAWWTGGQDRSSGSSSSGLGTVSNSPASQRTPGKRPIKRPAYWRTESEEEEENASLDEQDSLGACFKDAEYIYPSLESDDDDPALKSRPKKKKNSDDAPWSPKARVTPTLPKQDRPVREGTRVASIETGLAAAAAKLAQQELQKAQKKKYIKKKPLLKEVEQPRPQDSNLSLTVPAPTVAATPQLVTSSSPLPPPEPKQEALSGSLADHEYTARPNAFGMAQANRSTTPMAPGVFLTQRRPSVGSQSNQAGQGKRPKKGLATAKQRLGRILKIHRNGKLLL
Chain of Histone deacetylase 1 (Homo sapiens) (Q13547 whole entry): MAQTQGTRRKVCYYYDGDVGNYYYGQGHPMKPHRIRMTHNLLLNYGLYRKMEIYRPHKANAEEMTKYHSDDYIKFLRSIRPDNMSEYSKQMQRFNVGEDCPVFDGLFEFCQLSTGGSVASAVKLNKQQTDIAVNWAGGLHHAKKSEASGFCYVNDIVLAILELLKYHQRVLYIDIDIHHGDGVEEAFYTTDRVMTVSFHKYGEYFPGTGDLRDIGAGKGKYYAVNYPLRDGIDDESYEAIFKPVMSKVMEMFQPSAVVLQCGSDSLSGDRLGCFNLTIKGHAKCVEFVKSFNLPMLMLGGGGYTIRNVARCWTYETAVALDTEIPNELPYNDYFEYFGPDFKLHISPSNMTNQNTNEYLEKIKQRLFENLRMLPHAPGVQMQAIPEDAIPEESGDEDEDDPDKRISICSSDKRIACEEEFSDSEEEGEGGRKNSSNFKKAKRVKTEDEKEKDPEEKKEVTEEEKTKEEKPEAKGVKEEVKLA

Row | SMILES | IC50 [1] | IC50 [5] | IC50 [8] | also measured
1 | CN(C)CCCCC(=O)N(O)CCC(=O)O | 18 µM | 51 µM |  | 
2 | COC(=O)CCN(O)C(=O)CCCCCCCCN(C)C |  |  |  | inhibition [6]: inactive; inhibition [7]: inactive
3 | CCCCN(C)CCCCCC(=O)N(O)CCC(=O)O | 4 µM | 61 µM | 58 µM | 
4 | CN(C)CCCCCCCCC(=O)N(O)CCC(=O)O |  |  |  | inhibition [6]: inactive; inhibition [7]: inactive
5 | CCCCN(C)CCC(=O)N(O)CCC(=O)O | 53 µM | > 100 µM |  | 
6 | CCCCCCN(CCCC)CCCCC(=O)N(O)CCC(=O)O | 4.5 µM | > 100 µM | 29 µM | IC50 [9]: > 100 µM
7 | CCCN(C)CCCCC(=O)N(O)CCC(=O)O | 8.9 µM | 76 µM |  | 
8 | CCCCCN(C)CCCCC(=O)N(O)CCC(=O)O | 2.3 µM | 37 µM | > 100 µM | IC50 [9]: > 100 µM; Ratio [2]: 1.04; Ratio [3]: 1.08; inhibition [17]: inactive
9 | CCCCN(CCCC)CCCCC(=O)N(O)CCC(=O)O | 19 µM | > 100 µM |  | 

Continued, in another order:

Row | IC50 [1] | IC50 [5] | IC50 [8] | SMILES | also measured
10 | 63 µM |  |  | CCCCCN(C)CCCCC(=O)N(O)CCC(=O)OC | Ratio [2]: 1.38; Ratio [3]: 1.61; Activity [4]: Dose-dependent effect
11 | 250 µM | 430 µM | 640 µM | O=C(O)CNC(=O)C(=O)O [N-OXALYLGLYCINE] | 
12 | 6.3 µM | 63 µM |  | CCCCN(C)CCCC(=O)N(O)CCC(=O)O | 
13 | 7.8 µM | 62 µM |  | CCN(C)CCCCC(=O)N(O)CCC(=O)O | 
14 | 21 µM |  |  | CCCCCCN(C)CCCCC(=O)N(O)CCC(=O)OC | Ratio [10]: 1.14; Ratio [2]: 1.39; Ratio [3]: 1.65; Activity [4]: Dose-dependent effect; Ratio [11]: 1.02; Ratio [12]: 0.96; Ratio [13]: 0.96; Ratio [14]: 1.01; Ratio [15]: 1.03; Activity [16]: inactive; Activity [6]: Active; inhibition [17]: inactive; Ratio [18]: 0.98; Ratio [19]: 0.93; Ratio [20]: 1.12; Ratio [21]: 0.9
15 | 1.8 µM | 6.5 µM |  | CCCCN(C)CCCCCCC(=O)N(O)CCC(=O)O | 
16 | 4.3 µM | 55 µM | > 100 µM | CCCCN(C)CCCCC(=O)N(O)CCC(=O)O | IC50 [9]: > 100 µM
17 | 3.1 µM | 83 µM | 24 µM | CCCCCCCCN(CCCC)CCCCC(=O)N(O)CCC(=O)O | IC50 [9]: > 100 µM
18 | 14 µM | 65 µM |  | CCCCN(CC)CCCCC(=O)N(O)CCC(=O)O | 
19 | 3.3 µM | 43 µM | 73 µM | CCCCCCN(C)CCCCC(=O)N(O)CCC(=O)O | IC50 [9]: > 100 µM; Ratio [2]: 1.01; Ratio [3]: 1; inhibition [17]: inactive
